According to ChEMBL document CHEMBL1124866, “Synthesis and activity of NAcSerAspLysPro analogues on cellular interactions between T-cell and erythrocytes in rosette formation” (1990):
Active and inactive are the calls of the source. The rule behind the calls is not given here. Square brackets hold non-standard residues; d marks the D form. Peptide text beside a SMILES is read from it. Orn = NCCC[C@H](N)C(=O)O

Experiments:
Jurkat [1] = assay: (§1) Activity on rosetting of jurkat T-cells with SRBC at the concentration of 10e-4 M; format: functional, Homo sapiens
Jurkat [2] = assay: (§2) Activity on rosetting of jurkat T-cells with SRBC at the concentration of 10e-5 M; format: functional, Homo sapiens
Jurkat [3] = assay: (§3) Activity on rosetting of jurkat T-cells with SRBC at the concentration of 10e-8 M; format: functional, Homo sapiens
Jurkat [4] = assay: Activity on rosetting of jurkat T-cells with SRBC at the concentration of 10e-5 M; Not significant; format: functional, cell-based; conditions: Homo sapiens
Jurkat [5] = assay: Activity on rosetting of jurkat T-cells with SRBC at the concentration of 10e-8 M; Not significant; format: functional, cell-based; conditions: Homo sapiens, at 0.01 µM
How it was run: (§4)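 Jurkat T lymphoma cells kept in RPMI 1640 with 10% heat-inactivated FCS, washed three times before use; SRBC washed three times. Jurkat cells (2 × 10^6 cells/mL, 2.10⁵ cells) preincubated with peptide in RPMI for 10 min at 4 °C. SRBC (2 × 10^8 cells/mL) added, centrifuged 5 min at 200g, held overnight at 4 °C. Rosettes (three erythrocytes per lymphocyte) counted blind by hemocytometer; three experiments in quadruplicate; % inhibition.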

Jurkat [6] = assay: Activity on rosetting of jurkat T-cells with SRBC at the concentration of 0 M; format: functional, Homo sapiens
Jurkat [7] = assay: Activity on rosetting of jurkat T-cells with SRBC at the concentration of 10e-4 M; Not significant; format: functional, cell-based; conditions: Homo sapiens
Jurkat [8] = assay: (§5) Activity on rosetting of jurkat T-cells with SRBC at the concentration of 10e-9 M; format: functional, Homo sapiens
Jurkat [9] = assay: (§6) Activity on rosetting of jurkat T-cells with SRBC at the concentration of 10e-3 M; format: functional, Homo sapiens
Jurkat [10] = assay: (§7) Activity on rosetting of jurkat T-cells with SRBC at the concentration of 10e-6 M; format: functional, Homo sapiens
Jurkat [11] = assay: (§8) Activity on rosetting of jurkat T-cells with SRBC at the concentration of 10e-7 M; format: functional, Homo sapiens
Jurkat [12] = assay: Activity on rosetting of jurkat T-cells with SRBC at the concentration of 10e-3 M; Not significant; format: functional, cell-based; conditions: Homo sapiens
Jurkat [13] = assay: Activity on rosetting of jurkat T-cells with SRBC at the concentration of 10e-6 M; Not significant; format: functional, cell-based; conditions: Homo sapiens
Jurkat [14] = assay: Activity on rosetting of jurkat T-cells with SRBC at the concentration of 10e-7 M; Not significant; format: functional, cell-based; conditions: Homo sapiens, at 0.1 µM; how it was run: as §4
Jurkat [15] = assay: Activity on rosetting of jurkat T-cells with SRBC at the concentration of 10e-9 M; Not significant; format: functional, cell-based; conditions: Homo sapiens, at 0.001 µM; how it was run: as §4
Jurkat [16] = assay: (§9) Activity on rosetting of jurkat T-cells with SRBC at the concentration of 10e-10 M; format: functional, Homo sapiens
Jurkat [17] = assay: (§10) Activity on rosetting of jurkat T-cells with SRBC at the concentration of 10e-11 M; format: functional, Homo sapiens
Jurkat [18] = assay: Activity on rosetting of jurkat T-cells with SRBC at the concentration of 10e-10 M; Not significant; format: functional, cell-based; conditions: Homo sapiens, at 0.0001 µM; how it was run: as §4
Jurkat [19] = assay: Activity on rosetting of jurkat T-cells with SRBC at the concentration of 10e-11 M; Not significant; format: functional, cell-based; conditions: Homo sapiens, at 10 pM; how it was run: as §4
Jurkat [20] = assay: as §1; format: functional; conditions: Homo sapiens
Jurkat [21] = assay: as §2; format: functional; conditions: Homo sapiens
Jurkat [22] = assay: as §7; format: functional; conditions: Homo sapiens
Jurkat [23] = assay: Activity on rosetting of jurkat T-cells with SRBC at the concentration of 10e-14 M; format: functional, Homo sapiens
Jurkat [24] = assay: Activity on rosetting of jurkat T-cells with SRBC at the concentration of 10e-15 M; format: functional, Homo sapiens
Jurkat [25] = assay: Activity on rosetting of jurkat T-cells with SRBC at the concentration of 10e-15 M; Not significant; format: functional, cell-based; conditions: Homo sapiens
Jurkat [26] = assay: as §8; format: functional; conditions: Homo sapiens
Jurkat [27] = assay: as §3; format: functional; conditions: Homo sapiens
Jurkat [28] = assay: Activity on rosetting of jurkat T-cells with SRBC at the concentration of 10e-12 M; format: functional, Homo sapiens
Jurkat [29] = assay: Activity on rosetting of jurkat T-cells with SRBC at the concentration of 10e-13 M; format: functional, Homo sapiens
Jurkat [30] = assay: Activity on rosetting of jurkat T-cells with SRBC at the concentration of 10e-13 M; Not significant; format: functional, cell-based; conditions: Homo sapiens
Jurkat [31] = assay: Activity on rosetting of jurkat T-cells with SRBC at the concentration of 10e-14 M; Not significant; format: functional, cell-based; conditions: Homo sapiens
Jurkat [32] = assay: as §9; format: functional; conditions: Homo sapiens
Jurkat [33] = assay: as §10; format: functional; conditions: Homo sapiens
Jurkat [34] = assay: Activity on rosetting of jurkat T-cells with SRBC at the concentration of 10e-12 M; Not significant; format: functional, cell-based; conditions: Homo sapiens
Jurkat [35] = assay: as §6; format: functional; conditions: Homo sapiens
Jurkat [36] = assay: as §5; format: functional; conditions: Homo sapiens

Compound | No. of rosettes/100 Jurkat T cells (Jurkat [1]) | No. of rosettes/100 Jurkat T cells (Jurkat [2]) | No. of rosettes/100 Jurkat T cells (Jurkat [3]) | inhibition (Jurkat [4]) | inhibition (Jurkat [5]) | No. of rosettes/100 Jurkat T cells (Jurkat [6]) | inhibition (Jurkat [7]) | No. of rosettes/100 Jurkat T cells (Jurkat [8]) | No. of rosettes/100 Jurkat T cells (Jurkat [10]) | No. of rosettes/100 Jurkat T cells (Jurkat [11]) | inhibition (Jurkat [13]) | inhibition (Jurkat [14]) | inhibition (Jurkat [15]) | No. of rosettes/100 Jurkat T cells (Jurkat [16]) | No. of rosettes/100 Jurkat T cells (Jurkat [17]) | inhibition (Jurkat [18]) | inhibition (Jurkat [19]) | inhibition at 100 µM (Jurkat [20]) [%] | inhibition at 10 µM (Jurkat [21]) [%] | inhibition at 1 µM (Jurkat [22]) [%] | further results
NCCCC[C@H](NC(=O)[C@@H](N)CC(=O)O)C(=O)O (H-Asp-Lys-OH) | 53 | 56 | 58 | inactive | inactive | 56 | inactive |  |  |  |  |  |  |  |  |  |  |  |  |  | 
CC(=O)N[C@@H](CO)C(=O)N[C@H](CC(=O)O)C(=O)N[C@@H](CCCCN)C(=O)N1CCC[C@H]1C(=O)O | 48 | 49 | 47 | inactive | inactive | 51 | inactive | 51 | 42 | 47 | inactive | inactive | inactive | 43 | 57 | inactive | inactive |  |  |  | No. of rosettes/100 Jurkat T cells (Jurkat [9]): 48; inhibition (Jurkat [12]): inactive
NCCCC[C@H](NC(=O)[C@@H](N)CC(=O)O)C(=O)N1CCC[C@H]1C(=O)O (H-Asp-Lys-Pro-OH) | 55 | 57 |  | inactive |  | 54 | inactive |  |  |  |  |  |  |  |  |  |  |  |  |  | 
CC(=O)N[C@@H](CO)C(=O)N[C@@H](CC(=O)O)C(=O)O (Ac-Ser-Asp-OH) | 39 | 39 | 54 |  | inactive | 56 |  | 51 | 46 | 52 |  | inactive | inactive | 57 | 58 | inactive | inactive | 30 | 30 | 18 | 
CC(=O)N[C@@H](CO)C(=O)N[C@@H](CC(=O)O)C(=O)N[C@@H](CCCCN)C(=O)N1CCC[C@H]1C(=O)O (stereo in doubt; form 2) |  |  |  | inactive | inactive |  | inactive |  |  |  | inactive | inactive |  |  |  | inactive |  |  |  |  | 
NCCCC[C@H](NC(=O)[C@H](CC(=O)O)NC(=O)[C@@H](N)CO)C(=O)N1CCC[C@H]1C(=O)O (H-SDKP-OH) | 47 | 49 | 56 |  |  | 63 |  |  | 50 | 54 |  |  |  | 55 | 55 |  |  | 25 | 22 | 20 | No. of rosettes/100 Jurkat T cells (Jurkat [23]): 61; No. of rosettes/100 Jurkat T cells (Jurkat [24]): 60; inhibition (Jurkat [25]): inactive; inhibition at 0.1 µM (Jurkat [26]): 14%; inhibition at 0.01 µM (Jurkat [27]): 11%; No. of rosettes/100 Jurkat T cells (Jurkat [28]): 59; No. of rosettes/100 Jurkat T cells (Jurkat [29]): 58; inhibition (Jurkat [30]): inactive; inhibition (Jurkat [31]): inactive; inhibition at 0.0001 µM (Jurkat [32]): 13%; inhibition at 10 pM (Jurkat [33]): 13%; inhibition (Jurkat [34]): inactive
CC(=O)N[C@@H](CO)C(=O)N[C@@H](CC(=O)O)C(=O)N[C@@H](CCCCN)C(=O)N1CCC[C@H]1C(=O)O (stereo in doubt; form 2) [GORALATIDE] | 80 | 78 | 83 |  |  | 82 |  |  | 76 | 83 |  |  |  | 83 |  |  |  |  |  |  | 
CC(=O)N[C@@H](CO)C(=O)N[C@@H](CC(=O)O)C(=O)N[C@@H](CCCCN)C(=O)N1CCC[C@H]1C(=O)O (stereo in doubt; form 1) |  |  |  |  |  |  |  |  |  |  |  |  |  |  |  | inactive | inactive |  |  |  | 
N[C@@H](CO)C(=O)N[C@@H](CC(=O)O)C(=O)O (H-Ser-Asp-OH) | 46 | 55 | 55 | inactive | inactive | 51 |  | 64 | 55 | 58 | inactive | inactive | inactive |  |  |  |  | 31 |  |  | 
CC(=O)N[C@@H](CO)C(=O)N[C@@H](CCC(=O)O)C(=O)N[C@@H](CCCCN)C(=O)N1CCC[C@H]1C(=O)O (Ac-SEKP-OH) |  | 29 | 42 |  | inactive | 47 |  | 43 | 35 | 41 |  | inactive | inactive | 46 | 45 | inactive | inactive |  | 37 | 25 | 
CC(=O)N[C@@H](C)C(=O)N[C@@H](CC(=O)O)C(=O)N[C@@H](CCCCN)C(=O)N1CCC[C@H]1C(=O)O (Ac-ADKP-OH) | 54 | 57 | 63 | inactive | inactive | 60 | inactive | 64 | 59 | 59 | inactive | inactive | inactive | 56 | 56 | inactive | inactive |  |  |  | 
CC(=O)N[C@@H](CO)C(=O)N[C@@H](CC(=O)O)C(=O)N[C@@H](CCCN)C(=O)N1CCC[C@H]1C(=O)O (Ac-SD[Orn]P-OH) | 54 | 52 |  | inactive |  | 58 | inactive |  | 52 |  | inactive |  |  |  |  |  |  |  |  |  | 
CC(=O)N[C@@H](CO)C(=O)N[C@@H](CC(=O)O)C(=O)N[C@@H](CCCCN)C(=O)N1CCC[C@H]1C(=O)O (stereo in doubt; form 1) [GORALATIDE] | 33 | 32 | 41 |  |  | 62 |  | 48 | 37 | 40 |  |  |  | 63 | 58 |  |  | 48 | 48 | 40 | No. of rosettes/100 Jurkat T cells (Jurkat [9]): 32; inhibition at 1000 µM (Jurkat [35]): 48%; inhibition at 0.1 µM (Jurkat [26]): 35%; inhibition at 0.01 µM (Jurkat [27]): 34%; inhibition at 0.001 µM (Jurkat [36]): 21%
